In brackets after ≈: the same amount, converted by molar mass. Activity calls are given as the source filed them. The calls are words filed in the database; no cut-off is given here.
Legend:
Escherichia coli [1] = test: Antimicrobial activity against Escherichia coli after 24 hrs; assay type: functional
Outline: (§1)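 MIC by agar dilution: compound incorporated in nutrient agar at 0.1–256 µg/mL, with poorly soluble surfactants predissolved in minimal DMF and a DMF-matched solvent control. Plates were seeded with nutrient broth starter culture and incubated at 37 °C. Growth was scored visually after 24 h; test medium pH 6.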

Bacillus subtilis = test: Antimicrobial activity against Bacillus subtilis after 24 hrs; assay type: functional; outline: as §1
[2] = system: Bordetella bronchiseptica; test: Antimicrobial activity against Bordetella bronchiseptica after 24 hrs; assay type: functional; outline: as §1
Klebsiella pneumoniae [3] = test: Antimicrobial activity against Klebsiella pneumoniae after 24 hrs; assay type: functional; outline: as §1
[4] = system: Staphylococcus epidermidis; test: Antimicrobial activity against Staphylococcus epidermidis after 24 hrs; assay type: functional; outline: as §1
Micrococcus luteus = test: Antimicrobial activity against Micrococcus luteus after 24 hrs; assay type: functional; outline: as §1
Staphylococcus aureus = test: Antimicrobial activity against Staphylococcus aureus after 24 hrs; assay type: functional; outline: as §1
Klebsiella aerogenes [5] = test: Antimicrobial activity against Enterobacter aerogenes after 24 hrs; assay type: functional; outline: as §1
[6] = system: Salmonella enterica subsp. enterica; test: Antimicrobial activity against Salmonella Typhimurium after 24 hrs; assay type: functional, Salmonella enterica subsp. enterica serovar Typhimurium; outline: as §1
Serratia marcescens [7] = test: Antimicrobial activity against Serratia marcescens after 24 hrs; assay type: functional; outline: as §1
Pseudomonas aeruginosa [8] = test: Antimicrobial activity against Pseudomonas aeruginosa after 24 hrs; assay type: functional; outline: as §1
[9] = Toxicity in human erythrocytes assessed as hemolytic activity; assay type: cell-based, Erythrocyte
Outline: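 Erythrocytes washed three times in isotonic phosphate saline with 10 mmol/L glucose, pH 7.4, then exposed to surfactant for 10 min at room temperature with shaking and centrifuged. Supernatant A540 compared with water-lysed total-haemolysis controls. HC50 read from percent haemolysis versus concentration plots.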

Serratia marcescens [10] = test: Antimicrobial activity against Serratia marcescens at […] after 24 hrs; assay type: functional, organism-based
Candida albicans [11] = test: Antimicrobial activity against Candida albicans after 24 hrs; assay type: functional; outline: as §1
Pseudomonas aeruginosa [12] = test: Antimicrobial activity against Pseudomonas aeruginosa at […] after 24 hrs; assay type: functional, organism-based
[13] = system: Bordetella bronchiseptica; test: Antimicrobial activity against Bordetella bronchiseptica at […] after 24 hrs; assay type: functional, organism-based
Enterococcus hirae = test: Antimicrobial activity against Enterococcus hirae after 24 hrs; assay type: functional; outline: as §1
[14] = system: Salmonella enterica subsp. enterica; test: Antimicrobial activity against Salmonella Typhimurium at […] after 24 hrs; assay type: functional, organism-based; conditions: Salmonella enterica subsp. enterica serovar Typhimurium
[15] = Dissociation constant, pKa of the compound; assay type: physicochemical
Outline: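 Apparent pKa calculated from pH measurements of surfactant solutions at concentrations that show antimicrobial activity.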

[16] = Critical micelle concentration by PGSE-NMR method; assay type: physicochemical
Outline: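 Surfactant intradiffusion measured by PGSE-NMR, varying gradient strength, from alkyl-chain CH2 signal intensities, at 25 °C (50 °C for the palmitoyl analogue). CMC taken from fitting the two-site exchange model D_obs = p_mic·D_mic + (1−p_mic)·D_free to the descending part of D versus concentration.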

Klebsiella aerogenes [17] = test: Antimicrobial activity against Enterobacter aerogenes at […] after 24 hrs; assay type: functional, organism-based
[18] = Toxicity against Daphnia magna after 24 hrs by immobility assay
Outline: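 Daphnia magna acute test using laboratory-bred animals no older than 24 h. Medium pH 8.0, hardness 250 mg/L as CaCO3 (Ca/Mg 4/1), dark, 20 °C. Four groups of five per concentration, ten concentrations in geometric series. Immobility at 24 h plotted on log-probability paper; IC50 with 95% confidence ranges.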

Mycolicibacterium phlei = test: Antimicrobial activity against Mycobacterium phlei after 24 hrs; assay type: functional; outline: as §1
Bacillus cereus = test: Antimicrobial activity against Bacillus cereus var. mycoides after 24 hrs; assay type: functional
Outline: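 Agar dilution MIC: compounds incorporated into nutrient agar over 0.1–256 µg/mL; poorly soluble ones first dissolved in minimal DMF, then diluted into medium, with a DMF-supplemented solvent control. Inoculated from a nutrient broth starter culture to a final ca. 5 × […] CFU/mL. Incubated 24 h at 37 °C; growth scored visually against a compound-free control.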

Candida albicans [19] = test: Antimicrobial activity against Candida albicans at […] after 24 hrs; assay type: functional, organism-based
Klebsiella pneumoniae [20] = test: Antimicrobial activity against Klebsiella pneumoniae at […] after 24 hrs; assay type: functional, organism-based
Escherichia coli [21] = test: Antimicrobial activity against Escherichia coli at […] after 24 hrs; assay type: functional, organism-based

| Compound | MIC (Escherichia coli [1]) | MIC (Bacillus subtilis) | MIC [2] | MIC (Klebsiella pneumoniae [3]) | MIC [4] | MIC (Micrococcus luteus) | MIC (Staphylococcus aureus) | MIC (Klebsiella aerogenes [5]) | MIC [6] | IC50 [9] | Activity (Serratia marcescens [10]) | Activity (Pseudomonas aeruginosa [12]) | Activity [13] | MIC (Enterococcus hirae) | Activity [14] | CMC [16] | Activity (Klebsiella aerogenes [17]) | IC50 [18] | MIC (Mycolicibacterium phlei) | MIC (Bacillus cereus) | further results |
| --- | --- | --- | --- | --- | --- | --- | --- | --- | --- | --- | --- | --- | --- | --- | --- | --- | --- | --- | --- | --- | --- |
| hexadecyl trimethyl ammonium bromide | 44 µM | 44 µM | 20 µM | 44 µM | 10 µM | 44 µM |  |  |  |  |  |  |  |  |  |  |  |  |  |  |  |
| CCCCCCCCCCCC(=O)N[C@@H](CCCCN)C(=O)OC | 42 µM (≈ 14.4 µg/mL) | 42 µM (≈ 14.4 µg/mL) | 42 µM (≈ 14.4 µg/mL) | 85 µM (≈ 29.1 µg/mL) | 42 µM (≈ 14.4 µg/mL) | 11 µM (≈ 3.77 µg/mL) | 85 µM (≈ 29.1 µg/mL) | 157 µM (≈ 53.8 µg/mL) | 85 µM (≈ 29.1 µg/mL) | 199 µM |  |  |  |  |  |  |  |  |  |  | MIC (Serratia marcescens [7]): 338 µM (≈ 116 µg/mL); MIC (Pseudomonas aeruginosa [8]): 169 µM (≈ 57.9 µg/mL) |
| CCCCCCCCCCCC(=O)NCCCC[C@H](N)C(=O)OC.Cl | 169 µM | 338 µM |  | 338 µM | 169 µM | 338 µM | 338 µM |  |  | 391 µM | inactive | inactive | inactive | 338 µM | inactive | 5.5 mM | inactive | 32 µM | 169 µM | 169 µM | MIC (Candida albicans [11]): 169 µM; pKa [15]: 8.2 |
| CCCCCCCCCCCCCC(=O)NCCCC[C@H](N)C(=O)OC.Cl | 157 µM | 157 µM |  |  | 157 µM | 157 µM | 157 µM |  |  | 1230 µM | inactive | inactive | inactive | 157 µM | inactive | 1.6 mM | inactive | 7.3 µM | 78 µM | 157 µM | Activity (Candida albicans [19]): inactive; pKa [15]: 7.8; Activity (Klebsiella pneumoniae [20]): inactive |
| CCCCCCCCCCCCCCCC(=O)NCCCC[C@H](N)C(=O)OC.Cl |  | 148 µM |  |  | 148 µM | 74 µM | 148 µM |  |  | 1450 µM | inactive | inactive | inactive | 74 µM | inactive | 0.6 mM | inactive |  | 148 µM | 148 µM | Activity (Candida albicans [19]): inactive; Activity (Escherichia coli [21]): inactive; Activity (Klebsiella pneumoniae [20]): inactive |
| CCCCCCCCCCCC(=O)N[C@@H](CCCNC(=N)N)C(=O)OC | 157 µM (≈ 58.2 µg/mL) | 157 µM (≈ 58.2 µg/mL) | 157 µM (≈ 58.2 µg/mL) | 79 µM (≈ 29.3 µg/mL) | 20 µM (≈ 7.41 µg/mL) | 39 µM (≈ 14.5 µg/mL) | 39 µM (≈ 14.5 µg/mL) | 157 µM (≈ 58.2 µg/mL) | 157 µM (≈ 58.2 µg/mL) | 150 µM |  |  |  | 39 µM (≈ 14.5 µg/mL) |  |  |  | 36 µM | 39 µM (≈ 14.5 µg/mL) | 39 µM (≈ 14.5 µg/mL) | MIC (Candida albicans [11]): 157 µM (≈ 58.2 µg/mL); MIC (Serratia marcescens [7]): 315 µM (≈ 117 µg/mL); MIC (Pseudomonas aeruginosa [8]): 157 µM (≈ 58.2 µg/mL) |
